This excerpt belongs to a sample that is enriched for hits.
CHOP UPR activ – activators of apoptotic CHOP UPR arm, primary screen, cell-based, CHO-CHOP luciferase reporter, luminescence, uHTS; activation, % at 10 µM; actives 0.34% (n = 330,000); UPR activation; percent of tunicamycin response over DMSO baseline;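 active = at 10 µM dose, activation of 40% or more, normalized to positive control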;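 also: 100% = tunicamycin at 10 µg/mL and 0% = DMSO alone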
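Test system: CHO CHOP reporter cells. Input: 500 CHO-CHOP cells per well. Medium: F12 with 10% FBS. Technique: luciferase luminescence. Measure: percent activation relative to tunicamycin control. Dosing: 10 µM compound, 0.5% DMSO. Timing: 16-18 h cell attachment, then 6 h compound exposure, 37 °C.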
CHOP inhibitor – inhibitors of CHOP promoter induction, primary screen, cell-based, unfolded protein response, luciferase reporter; CHO-K1 CHOP-promoter luciferase, tunicamycin-induced, 15-18 h; inhibition, % at 10 µM; actives 3.8% (n = 220,000);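 active = compounds that reduced the stress-induced luciferase reporter signal by more than about 70% of percent inhibition, limit read from the data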;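 also: 0% = tunicamycin plus vehicle and 100% = wells without tunicamycin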
UPR XBP1 act – activators of adaptive XBP1 UPR arm, primary screen, cell-based, CHO-XBP1 luciferase reporter, luminescence, uHTS | IRE1-XBP1 UPR activation; percent of tunicamycin response, DMSO as zero | activation, % at 20 µM | actives 0.33% (n = 330,000) | AID 463104, 2010;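 active = versus positive control, 20 µM dose yields 30% or more activation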;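 also: 100% = tunicamycin at 10 µg/mL and 0% = DMSO only wells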
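incubation = overnight seeding at 37 °C, 6 h compound treatment at 37 °C | assay system = CHO-XBP1 cells stably carrying IRE1-XBP1-driven luciferase reporter | input = 1000 cells per well | detection = luciferase luminescence | dosing = single point, 20 µM final compound, 1% DMSO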
Jurkat NFkB inh – inhibitors of induced NF-kB luciferase reporter, primary screen, TCR NF-kB activation inhibitor project, cell-based, luminescence, uHTS; Jurkat, PMA/ionomycin-induced NF-kB luciferase reporter; inhibition, % at 4 µM; actives 0.53% (n = 330,000); in the data active = inhibition above about 50%
697 NFkB inh – inhibitors of PMA/ionomycin-induced NF-kB reporter, 697 cells, primary screen, B-cell NF-kB inhibitor project, cell-based, luminescence, uHTS; inhibition, % at 4 µM; actives 0.33% (n = 330,000); 697 B-cell NF-kB luciferase reporter, 16 h; in the data active = inhibition above about 35%
Active calls of the source: *.

CCCN1C(=O)/C(=C/c2c(NCCCOCC)nc3c(C)cccn3c2=O)SC1=S was read as CHOP inhibitor 76*.
For Cc1ccc(NC2=C/C(=N/S(=O)(=O)c3cccs3)c3ccccc3C2=O)cc1 the results were CHOP UPR activ -3, CHOP inhibitor 98*, UPR XBP1 act -6, Jurkat NFkB inh -24 and 697 NFkB inh -97.
CCN(C(=O)COC(=O)c1ccccc1Nc1cccc(C)c1C)C1CCS(=O)(=O)C1 (centres undefined) was read as CHOP UPR activ -1, CHOP inhibitor 70*, UPR XBP1 act 0, Jurkat NFkB inh 13 and 697 NFkB inh 10.
Screening CCOC(=O)/C=C/C(=O)Nc1ccccc1-c1ccccc1NC(=O)/C=C/C(=O)OCC returned CHOP inhibitor 80*.
`CN1CCN(c2ccccc2NC(=O)c2cccc(OCc3ccccc3)c2)CC1` gave CHOP UPR activ 0, CHOP inhibitor 78*, UPR XBP1 act -2, Jurkat NFkB inh -11 and 697 NFkB inh -5.
Fc1ccccc1CSc1nnc(-c2cnccn2)n1Cc1ccco1 was read as CHOP UPR activ 2, CHOP inhibitor 23, UPR XBP1 act -3, Jurkat NFkB inh -6 and 697 NFkB inh -7.
For CN=C1S/C(=C\c2cc(C)n(-c3ccccc3F)c2C)C(=O)N1C the results were CHOP UPR activ -5, CHOP inhibitor 96*, UPR XBP1 act 0, Jurkat NFkB inh -114 and 697 NFkB inh -195.
For Cc1cc(C)n(-c2cc(N3CCN(C(=O)c4ccc(C(C)(C)C)cc4)CC3)ccc2[N+](=O)[O-])n1 the results were CHOP UPR activ 3, CHOP inhibitor 73*, UPR XBP1 act 0, Jurkat NFkB inh 6 and 697 NFkB inh -21.
`O=[N+]([O-])c1ccc(S(=O)(=O)Nc2ccc(-c3csc(-c4ccccc4)n3)cc2)cc1` gave CHOP UPR activ -2, CHOP inhibitor 19, UPR XBP1 act -1, Jurkat NFkB inh 1 and 697 NFkB inh 23.
`COc1ccc(C(=O)N2CCN(c3ccc([N+](=O)[O-])c(-n4nc(C)cc4C)c3)CC2)cc1` gave CHOP UPR activ 3, CHOP inhibitor -3, UPR XBP1 act -3, Jurkat NFkB inh 35 and 697 NFkB inh 5.
Screening CC(=O)Nc1cccc(OCC(=O)NC(C)c2ccc3ccccc3c2)c1 (centres undefined) returned CHOP UPR activ 0, UPR XBP1 act -6, Jurkat NFkB inh -7 and 697 NFkB inh -1.
`S=c1[nH]nc(COc2ccccc2)n1C1CCCCC1` gave CHOP UPR activ 1, CHOP inhibitor 29, UPR XBP1 act -3, Jurkat NFkB inh -1 and 697 NFkB inh -19.
Screening CC(C)COc1cccc(C(=O)Nc2ccc(S(=O)(=O)N3CCOCC3)cc2)c1 returned CHOP UPR activ -1, CHOP inhibitor 80*, UPR XBP1 act 6, Jurkat NFkB inh -14 and 697 NFkB inh -38.
`COc1cc(NS(=O)(=O)c2ccc(NC(=S)NC(=O)c3ccc(F)c(F)c3)cc2)nc(OC)n1` gave CHOP UPR activ 1, UPR XBP1 act -2, Jurkat NFkB inh 2 and 697 NFkB inh 7.
For O=C(CSc1cccc(C(F)(F)F)c1)NC(=O)NCc1ccco1 the results were CHOP UPR activ 0, CHOP inhibitor 82*, UPR XBP1 act -2, Jurkat NFkB inh 22 and 697 NFkB inh 11.
Screening CCN=C1SC(CC(=O)Nc2sc3c(c2C#N)CCCC3)C(=O)N1CC (centres undefined) returned CHOP UPR activ 0, CHOP inhibitor 92*, UPR XBP1 act 4, Jurkat NFkB inh 13 and 697 NFkB inh 20.
For Cc1cc(C(=O)Cn2cnc3cc(F)ccc3c2=O)c(C)n1C1CC1 the results were CHOP UPR activ 3, UPR XBP1 act 4, Jurkat NFkB inh -38 and 697 NFkB inh -102.
`Cc1ccc(Nc2c(-c3ccccn3)nc3cc(C)ccn23)cc1` gave CHOP UPR activ 17, CHOP inhibitor 76*, UPR XBP1 act 8, Jurkat NFkB inh 9 and 697 NFkB inh -5.
Screening Cc1cccc(C)c1Oc1nc(-c2ccccc2)ncc1S(=O)(=O)c1ccccc1 returned CHOP UPR activ -3, CHOP inhibitor 20, UPR XBP1 act -3, Jurkat NFkB inh 5 and 697 NFkB inh -4.
`Cc1ccc2[nH]c(=O)c(CNS(=O)(=O)c3ccccc3)c(-c3ccccc3)c2c1` gave CHOP UPR activ 1, CHOP inhibitor 87*, UPR XBP1 act 1, Jurkat NFkB inh 36 and 697 NFkB inh -19.
`CC(C)Cn1c(SCC(=O)N2CCOCC2)nc2ccccc2c1=O` gave CHOP UPR activ 0, UPR XBP1 act 2, Jurkat NFkB inh 15 and 697 NFkB inh 13.
`O=C(c1cc(-c2ccc(Cl)cc2Cl)on1)N1CCCC1` gave CHOP UPR activ -3, UPR XBP1 act -11, Jurkat NFkB inh -137 and 697 NFkB inh -191.
For O/N=C(/CCc1ccccc1)c1ccc2c(c1)OCCO2 the results were CHOP UPR activ 4, CHOP inhibitor -49, UPR XBP1 act 3, Jurkat NFkB inh -58 and 697 NFkB inh -57.
For O=C(N/N=C/c1ccc(Cl)cc1Cl)c1ccncc1 the results were CHOP UPR activ 2, UPR XBP1 act 0, Jurkat NFkB inh -4 and 697 NFkB inh -31.
O=C(CCN1C(=O)c2ccccc2C1=O)Oc1ccc2ccccc2c1 was read as CHOP UPR activ 0, CHOP inhibitor 39, UPR XBP1 act 1, Jurkat NFkB inh -12 and 697 NFkB inh 12.
`O=C(Nc1ccc(OC(F)F)c(Cl)c1)c1cccc(OC(F)F)c1` gave CHOP UPR activ 3, CHOP inhibitor 56, UPR XBP1 act 5, Jurkat NFkB inh -41 and 697 NFkB inh -28.
`CC[C@]12c3[nH]c4cc(CCC(=O)N(C)C)ccc4c3CCN1C(=O)[C@@H](CC(=O)NCCCn1ccnc1)C[C@@H]2C(=O)N1CCN(C(=O)c2ccco2)CC1` gave CHOP UPR activ 1, UPR XBP1 act -1 and 697 NFkB inh 5.
For Cc1ccc(C(C(=O)NC2CCCC2)N2CCc3ccccc32)cc1 (centres undefined) the results were CHOP UPR activ 1, CHOP inhibitor 79*, UPR XBP1 act -1, Jurkat NFkB inh -4 and 697 NFkB inh 3.
For O=C(COc1ccccc1C(=O)O)Nc1nc2ccc([N+](=O)[O-])cc2s1 the results were CHOP UPR activ 3, CHOP inhibitor 40, UPR XBP1 act -1, Jurkat NFkB inh -4 and 697 NFkB inh -8.

Screening results as filed in PubChem.
